Results as given in ChEMBL document CHEMBL1155372, “Design and synthesis of novel deoxybenzoin derivatives as FabH inhibitors and anti-inflammatory agents” (Bioorg Med Chem Lett, 2010).
Converted amounts (≈) assume the structure as drawn. The source made the active and inactive calls. No cut-off for these calls is given here.

Test system: Escherichia coli
Experiment: Antibacterial activity against Escherichia coli ATCC 35218
Assay type: functional

SMILES | MIC
Cc1ccc(/N=C(/Cc2ccc(F)cc2)c2ccc(O)cc2O)cc1 | 25 mg/L (≈ 74.5 µM)
Oc1ccc(/N=C(/Cc2ccc(F)cc2)c2ccc(O)c(O)c2O)cc1 | 25 mg/L (≈ 70.8 µM)
Cc1ccc(/N=C(/Cc2ccc(Cl)cc2)c2ccc(O)cc2O)cc1 | 12.5 mg/L (≈ 35.5 µM)
Cc1ccc(/N=C(/Cc2ccc(F)cc2)c2ccc(O)c(O)c2O)cc1 | 50 mg/L (≈ 142 µM)
O=[N+]([O-])c1ccc(/N=C(/Cc2ccc(Cl)cc2)c2ccc(O)cc2O)cc1 | 6.25 mg/L (≈ 16.3 µM)
O=[N+]([O-])c1ccc(/N=C(/Cc2ccc(F)cc2)c2ccc(O)cc2O)cc1 | 6.25 mg/L (≈ 17.1 µM)
Oc1ccc(/C(Cc2ccc(F)cc2)=N\c2ccc(Br)cc2)c(O)c1 | 3.12 mg/L (≈ 7.81 µM)
Oc1ccc(/C(Cc2ccc(Cl)cc2)=N\c2ccc(Cl)cc2)c(O)c1 | 0.78 mg/L (≈ 2.1 µM)
Oc1ccc(/C(Cc2ccc(F)cc2)=N\c2ccc(Cl)cc2)c(O)c1 | 1.56 mg/L (≈ 4.39 µM)
Oc1ccc(/N=C(/Cc2ccc(Cl)cc2)c2ccc(O)cc2O)cc1 | 6.25 mg/L (≈ 17.7 µM)
Oc1ccc(/C(Cc2ccc(Cl)cc2)=N\c2ccc(Cl)cc2)cc1O | 6.25 mg/L (≈ 16.8 µM)
Oc1ccc(/C(Cc2ccc(Cl)cc2)=N\c2ccc(Cl)cc2)c(O)c1O | 12.5 mg/L (≈ 32.2 µM)
Oc1ccc(/C(Cc2ccc(Cl)cc2)=N\c2ccc(Br)cc2)c(O)c1 | 3.12 mg/L (≈ 7.5 µM)

Test system: Bacillus subtilis
Experiment: Antibacterial activity against Bacillus subtilis ATCC 6633
Assay type: functional

SMILES | MIC
Cc1ccc(/N=C(/Cc2ccc(F)cc2)c2ccc(O)cc2O)cc1 | 25 mg/L (≈ 74.5 µM)
Oc1ccc(/N=C(/Cc2ccc(F)cc2)c2ccc(O)c(O)c2O)cc1 | 50 mg/L (≈ 142 µM)
Cc1ccc(/N=C(/Cc2ccc(Cl)cc2)c2ccc(O)cc2O)cc1 | 25 mg/L (≈ 71.1 µM)
Cc1ccc(/N=C(/Cc2ccc(F)cc2)c2ccc(O)c(O)c2O)cc1 | 50 mg/L (≈ 142 µM)
O=[N+]([O-])c1ccc(/N=C(/Cc2ccc(Cl)cc2)c2ccc(O)cc2O)cc1 | 25 mg/L (≈ 65.3 µM)
O=[N+]([O-])c1ccc(/N=C(/Cc2ccc(F)cc2)c2ccc(O)cc2O)cc1 | 50 mg/L (≈ 136 µM)
Oc1ccc(/C(Cc2ccc(F)cc2)=N\c2ccc(Br)cc2)c(O)c1 | 50 mg/L (≈ 125 µM)
Oc1ccc(/C(Cc2ccc(Cl)cc2)=N\c2ccc(Cl)cc2)c(O)c1 | 25 mg/L (≈ 67.2 µM)
Oc1ccc(/C(Cc2ccc(F)cc2)=N\c2ccc(Cl)cc2)c(O)c1 | 50 mg/L (≈ 141 µM)
Oc1ccc(/N=C(/Cc2ccc(Cl)cc2)c2ccc(O)cc2O)cc1 | 25 mg/L (≈ 70.7 µM)
Oc1ccc(/C(Cc2ccc(Cl)cc2)=N\c2ccc(Cl)cc2)cc1O | 50 mg/L (≈ 134 µM)
Oc1ccc(/C(Cc2ccc(Cl)cc2)=N\c2ccc(Cl)cc2)c(O)c1O | 50 mg/L (≈ 129 µM)
Oc1ccc(/C(Cc2ccc(Cl)cc2)=N\c2ccc(Br)cc2)c(O)c1 | 12.5 mg/L (≈ 30 µM)

Test system: Pseudomonas aeruginosa
Experiment: Antibacterial activity against Pseudomonas aeruginosa ATCC 2785
Assay type: functional

SMILES | MIC
Cc1ccc(/N=C(/Cc2ccc(F)cc2)c2ccc(O)cc2O)cc1 | 25 mg/L (≈ 74.5 µM)
Oc1ccc(/N=C(/Cc2ccc(F)cc2)c2ccc(O)c(O)c2O)cc1 | 50 mg/L (≈ 142 µM)
Cc1ccc(/N=C(/Cc2ccc(Cl)cc2)c2ccc(O)cc2O)cc1 | 12.5 mg/L (≈ 35.5 µM)
Cc1ccc(/N=C(/Cc2ccc(F)cc2)c2ccc(O)c(O)c2O)cc1 | 50 mg/L (≈ 142 µM)
O=[N+]([O-])c1ccc(/N=C(/Cc2ccc(Cl)cc2)c2ccc(O)cc2O)cc1 | 6.25 mg/L (≈ 16.3 µM)
O=[N+]([O-])c1ccc(/N=C(/Cc2ccc(F)cc2)c2ccc(O)cc2O)cc1 | 12.5 mg/L (≈ 34.1 µM)
Oc1ccc(/C(Cc2ccc(F)cc2)=N\c2ccc(Br)cc2)c(O)c1 | 6.25 mg/L (≈ 15.6 µM)
Oc1ccc(/C(Cc2ccc(Cl)cc2)=N\c2ccc(Cl)cc2)c(O)c1 | 1.56 mg/L (≈ 4.2 µM)
Oc1ccc(/C(Cc2ccc(F)cc2)=N\c2ccc(Cl)cc2)c(O)c1 | 1.56 mg/L (≈ 4.39 µM)
Oc1ccc(/N=C(/Cc2ccc(Cl)cc2)c2ccc(O)cc2O)cc1 | 12.5 mg/L (≈ 35.3 µM)
Oc1ccc(/C(Cc2ccc(Cl)cc2)=N\c2ccc(Cl)cc2)cc1O | 6.25 mg/L (≈ 16.8 µM)
Oc1ccc(/C(Cc2ccc(Cl)cc2)=N\c2ccc(Cl)cc2)c(O)c1O | 25 mg/L (≈ 64.4 µM)
Oc1ccc(/C(Cc2ccc(Cl)cc2)=N\c2ccc(Br)cc2)c(O)c1 | 3.12 mg/L (≈ 7.5 µM)

Test system: Staphylococcus aureus
Experiment: Antibacterial activity against Staphylococcus aureus ATCC 6538
Assay type: functional

SMILES | MIC
Cc1ccc(/N=C(/Cc2ccc(F)cc2)c2ccc(O)cc2O)cc1 | 25 mg/L (≈ 74.5 µM)
Oc1ccc(/N=C(/Cc2ccc(F)cc2)c2ccc(O)c(O)c2O)cc1 | 50 mg/L (≈ 142 µM)
Cc1ccc(/N=C(/Cc2ccc(Cl)cc2)c2ccc(O)cc2O)cc1 | 12.5 mg/L (≈ 35.5 µM)
Cc1ccc(/N=C(/Cc2ccc(F)cc2)c2ccc(O)c(O)c2O)cc1 | 50 mg/L (≈ 142 µM)
O=[N+]([O-])c1ccc(/N=C(/Cc2ccc(Cl)cc2)c2ccc(O)cc2O)cc1 | 12.5 mg/L (≈ 32.7 µM)
O=[N+]([O-])c1ccc(/N=C(/Cc2ccc(F)cc2)c2ccc(O)cc2O)cc1 | 50 mg/L (≈ 136 µM)
Oc1ccc(/C(Cc2ccc(F)cc2)=N\c2ccc(Br)cc2)c(O)c1 | 50 mg/L (≈ 125 µM)
Oc1ccc(/C(Cc2ccc(Cl)cc2)=N\c2ccc(Cl)cc2)c(O)c1 | 25 mg/L (≈ 67.2 µM)
Oc1ccc(/C(Cc2ccc(F)cc2)=N\c2ccc(Cl)cc2)c(O)c1 | 50 mg/L (≈ 141 µM)
Oc1ccc(/N=C(/Cc2ccc(Cl)cc2)c2ccc(O)cc2O)cc1 | > 50 mg/L
Oc1ccc(/C(Cc2ccc(Cl)cc2)=N\c2ccc(Cl)cc2)cc1O | 50 mg/L (≈ 134 µM)
Oc1ccc(/C(Cc2ccc(Cl)cc2)=N\c2ccc(Cl)cc2)c(O)c1O | 50 mg/L (≈ 129 µM)
Oc1ccc(/C(Cc2ccc(Cl)cc2)=N\c2ccc(Br)cc2)c(O)c1 | 25 mg/L (≈ 60 µM)

Test system: not listed separately
Experiment: Inhibition of Escherichia coli FabH expressed after 25 mins by liquid scintillation counting

SMILES | IC50
Cc1ccc(/N=C(/Cc2ccc(F)cc2)c2ccc(O)cc2O)cc1 | 35.3 µM
Oc1ccc(/N=C(/Cc2ccc(F)cc2)c2ccc(O)c(O)c2O)cc1 | 63.4 µM
Cc1ccc(/N=C(/Cc2ccc(Cl)cc2)c2ccc(O)cc2O)cc1 | 15.1 µM
O=[N+]([O-])c1ccc(/N=C(/Cc2ccc(Cl)cc2)c2ccc(O)cc2O)cc1 | 8.7 µM
O=[N+]([O-])c1ccc(/N=C(/Cc2ccc(F)cc2)c2ccc(O)cc2O)cc1 | 28.7 µM
Oc1ccc(/C(Cc2ccc(F)cc2)=N\c2ccc(Br)cc2)c(O)c1 | 8.3 µM
Oc1ccc(/C(Cc2ccc(Cl)cc2)=N\c2ccc(Cl)cc2)c(O)c1 | 1.8 µM
Oc1ccc(/C(Cc2ccc(F)cc2)=N\c2ccc(Cl)cc2)c(O)c1 | 3.9 µM
Oc1ccc(/N=C(/Cc2ccc(Cl)cc2)c2ccc(O)cc2O)cc1 | 20.5 µM
Oc1ccc(/C(Cc2ccc(Cl)cc2)=N\c2ccc(Br)cc2)c(O)c1 | 9.1 µM

Test system: Candida albicans
Experiment: Antifungal activity against Candida albicans ATCC 10231
Assay type: functional

SMILES | MIC
Cc1ccc(/N=C(/Cc2ccc(F)cc2)c2ccc(O)cc2O)cc1 | > 50 mg/L
Oc1ccc(/N=C(/Cc2ccc(F)cc2)c2ccc(O)c(O)c2O)cc1 | > 50 mg/L
Cc1ccc(/N=C(/Cc2ccc(Cl)cc2)c2ccc(O)cc2O)cc1 | > 50 mg/L
Cc1ccc(/N=C(/Cc2ccc(F)cc2)c2ccc(O)c(O)c2O)cc1 | > 50 mg/L
O=[N+]([O-])c1ccc(/N=C(/Cc2ccc(Cl)cc2)c2ccc(O)cc2O)cc1 | > 50 mg/L
O=[N+]([O-])c1ccc(/N=C(/Cc2ccc(F)cc2)c2ccc(O)cc2O)cc1 | > 50 mg/L
Oc1ccc(/C(Cc2ccc(F)cc2)=N\c2ccc(Br)cc2)c(O)c1 | > 50 mg/L
Oc1ccc(/C(Cc2ccc(Cl)cc2)=N\c2ccc(Cl)cc2)c(O)c1 | > 50 mg/L
Oc1ccc(/C(Cc2ccc(F)cc2)=N\c2ccc(Cl)cc2)c(O)c1 | > 50 mg/L
Oc1ccc(/N=C(/Cc2ccc(Cl)cc2)c2ccc(O)cc2O)cc1 | > 50 mg/L
Oc1ccc(/C(Cc2ccc(Cl)cc2)=N\c2ccc(Cl)cc2)cc1O | > 50 mg/L
Oc1ccc(/C(Cc2ccc(Cl)cc2)=N\c2ccc(Cl)cc2)c(O)c1O | > 50 mg/L
Oc1ccc(/C(Cc2ccc(Cl)cc2)=N\c2ccc(Br)cc2)c(O)c1 | > 50 mg/L

Test system: Aspergillus niger
Experiment: Antifungal activity against Aspergillus niger ATCC 16404
Assay type: functional

SMILES | MIC
Cc1ccc(/N=C(/Cc2ccc(F)cc2)c2ccc(O)cc2O)cc1 | > 50 mg/L
Oc1ccc(/N=C(/Cc2ccc(F)cc2)c2ccc(O)c(O)c2O)cc1 | > 50 mg/L
Cc1ccc(/N=C(/Cc2ccc(Cl)cc2)c2ccc(O)cc2O)cc1 | > 50 mg/L
Cc1ccc(/N=C(/Cc2ccc(F)cc2)c2ccc(O)c(O)c2O)cc1 | > 50 mg/L
O=[N+]([O-])c1ccc(/N=C(/Cc2ccc(Cl)cc2)c2ccc(O)cc2O)cc1 | > 50 mg/L
O=[N+]([O-])c1ccc(/N=C(/Cc2ccc(F)cc2)c2ccc(O)cc2O)cc1 | > 50 mg/L
Oc1ccc(/C(Cc2ccc(F)cc2)=N\c2ccc(Br)cc2)c(O)c1 | > 50 mg/L
Oc1ccc(/C(Cc2ccc(Cl)cc2)=N\c2ccc(Cl)cc2)c(O)c1 | > 50 mg/L
Oc1ccc(/C(Cc2ccc(F)cc2)=N\c2ccc(Cl)cc2)c(O)c1 | > 50 mg/L
Oc1ccc(/N=C(/Cc2ccc(Cl)cc2)c2ccc(O)cc2O)cc1 | > 50 mg/L
Oc1ccc(/C(Cc2ccc(Cl)cc2)=N\c2ccc(Cl)cc2)cc1O | > 50 mg/L
Oc1ccc(/C(Cc2ccc(Cl)cc2)=N\c2ccc(Cl)cc2)c(O)c1O | > 50 mg/L
Oc1ccc(/C(Cc2ccc(Cl)cc2)=N\c2ccc(Br)cc2)c(O)c1 | > 50 mg/L

Test system: AGS
Experiment: Inhibition of Escherichia coli-stimulated IL-8 production in human AGS cells at 15 to 60 umol/L after 12 hrs by ELISA
Assay type: functional, cell-based
Summary of the method: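 AGS gastric mucosal cells stimulated with Escherichia coli water extract to induce IL-8 production, with agent added at 15, 30 and 60 μmol L⁻¹. IL-8 released was measured in pg mL⁻¹ and compared with extract-stimulated control. Values are means ± SEM of 3–5 experiments.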

SMILES | inhibition
Cc1ccc(/N=C(/Cc2ccc(F)cc2)c2ccc(O)c(O)c2O)cc1 | inactive
CC(=O)Oc1ccccc1C(=O)O [ASPIRIN] | Active

Test system: AGS
Experiment: Cytotoxicity against human AGS cells at 15 to 60 umol/L after 48 hrs by MTT assay
Assay type: cell-based
Summary of the method: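 AGS gastric cells incubated with test agent at serial concentrations of 15, 30 and 60 μmol L⁻¹. Viability read by MTT assay 48 h later. Values are means ± SEM of 4–6 experiments.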

SMILES | Activity
CC(=O)Oc1ccccc1C(=O)O [ASPIRIN] | Non-toxic
Oc1ccc(/C(Cc2ccc(Cl)cc2)=N\c2ccc(Cl)cc2)c(O)c1 | Non-toxic

Test system: Trichophyton rubrum
Experiment: Antifungal activity against Trichophyton rubrum ATCC 10218

SMILES | MIC
Cc1ccc(/N=C(/Cc2ccc(F)cc2)c2ccc(O)cc2O)cc1 | > 50 mg/L
Oc1ccc(/N=C(/Cc2ccc(F)cc2)c2ccc(O)c(O)c2O)cc1 | > 50 mg/L
Cc1ccc(/N=C(/Cc2ccc(Cl)cc2)c2ccc(O)cc2O)cc1 | > 50 mg/L
Cc1ccc(/N=C(/Cc2ccc(F)cc2)c2ccc(O)c(O)c2O)cc1 | > 50 mg/L
O=[N+]([O-])c1ccc(/N=C(/Cc2ccc(Cl)cc2)c2ccc(O)cc2O)cc1 | > 50 mg/L
O=[N+]([O-])c1ccc(/N=C(/Cc2ccc(F)cc2)c2ccc(O)cc2O)cc1 | > 50 mg/L
Oc1ccc(/C(Cc2ccc(F)cc2)=N\c2ccc(Br)cc2)c(O)c1 | > 50 mg/L
Oc1ccc(/C(Cc2ccc(Cl)cc2)=N\c2ccc(Cl)cc2)c(O)c1 | > 50 mg/L
Oc1ccc(/C(Cc2ccc(F)cc2)=N\c2ccc(Cl)cc2)c(O)c1 | > 50 mg/L
Oc1ccc(/N=C(/Cc2ccc(Cl)cc2)c2ccc(O)cc2O)cc1 | > 50 mg/L
Oc1ccc(/C(Cc2ccc(Cl)cc2)=N\c2ccc(Cl)cc2)cc1O | > 50 mg/L
Oc1ccc(/C(Cc2ccc(Cl)cc2)=N\c2ccc(Cl)cc2)c(O)c1O | > 50 mg/L
Oc1ccc(/C(Cc2ccc(Cl)cc2)=N\c2ccc(Br)cc2)c(O)c1 | > 50 mg/L
